Experimental data reported in ChEMBL document CHEMBL1772954, “Antifungal, cytotoxic and SAR studies of a series of N-alkyl, N-aryl and N-alkylphenyl-1,4-pyrrolediones and related compounds” (Bioorg Med Chem, 2011).
Values after ≈ are worked out from the molar mass of the structure shown.

Experiments:
[1] = tested on: Candida tropicalis; assay: Antifungal activity against Candida tropicalis C 131 2000; format: functional
Method in brief: (§1)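 CLSI M27-A3 broth microdilution in RPMI-1640 buffered to pH 7.0 with MOPS. Inoculum 1-5 × 10^3 CFU/mL. Compound twofold dilutions from 250 to 0.24 µg/ml, final DMSO <1%. Incubated at 35 °C in a moist, dark chamber and read at 48 h. MIC is the lowest concentration giving total growth inhibition. For MFC, 5 µL from clear wells was plated in duplicate on SDA; MFC is the lowest concentration with no growth.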

[2] = Cytotoxicity against human erythrocytes assessed as hemolysis by spectrometric analysis; format: cell-based, Erythrocyte
Method in brief: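 Human heparinized red blood cells were washed in PBS at pH 7.0 and suspended at 4% in sterile 5% glucose. Compounds from DMSO stocks were diluted in 5% glucose to final concentrations of 250 to 0.24 µg/ml and incubated with the cells at 37 °C. Released hemoglobin was read at 540 nm. HC50 is the concentration giving 50% lysis relative to the drug-free value.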

[3] = tested on: MCF7; assay: Cytotoxicity against human MCF7 cells assessed as cell growth after 2 days by sulforhodamine B assay; format: functional; conditions: MCF7, 48 h
Method in brief: (§2)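 NCI cell lines were run by the Monks method: cells were plated with compounds from DMSO stocks and incubated 2 days at 37 °C in 5% CO2, in duplicate. Cells were fixed with cold TCA, stained with 0.4% SRB, and the bound dye was solubilized in 10 mM tris-base and read at 515 nm. The zero-day control was subtracted, and GI50 was taken from the curves.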

[4] = tested on: Cryptococcus neoformans; assay: Antifungal activity against Cryptococcus neoformans ATCC 32264; format: functional; method in brief: as §1
[5] = tested on: Aspergillus fumigatus; assay: Antifungal activity against Aspergillus fumigatus ATCC 26934; format: functional
Method in brief: (§3)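 Broth microdilution per CLSI M38-A2 in RPMI-1640 with MOPS at pH 7.0. Inoculum 1-5 × 10^3 CFU/mL, with twofold compound dilutions spanning 250-0.24 µg/ml (final DMSO <1%). Plates incubated at 35 °C, moist and dark, and read when the control fungus had grown. MIC is total growth inhibition. MFC comes from subculturing clear wells in duplicate onto SDA.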

[6] = tested on: Trichophyton rubrum; assay: Antifungal activity against Trichophyton rubrum C 113 2000; format: functional
Method in brief: (§4)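 Dermatophytes tested by CLSI M38-A2 microdilution in MOPS-buffered RPMI-1640 at pH 7.0. Inoculum 1-5 × 10^3 CFU/mL; compounds 250 to 0.24 µg/ml in twofold steps, final DMSO <1%. Incubated at 28 °C in a moist, dark chamber and read according to control growth. MIC is the lowest concentration with complete inhibition. MFC is the lowest concentration with no growth after duplicate subculture on SDA.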

[7] = tested on: NCI-H460; assay: Cytotoxicity against human H460 cells assessed as cell growth after 2 days by sulforhodamine B assay; format: functional; conditions: NCI-H460, 48 h; method in brief: as §2
[8] = tested on: Trichophyton mentagrophytes; assay: Antifungal activity against Trichophyton mentagrophytes ATCC 9972; format: functional; method in brief: as §4
[9] = tested on: Aspergillus flavus; assay: Antifungal activity against Aspergillus flavus ATCC 9170; format: functional; method in brief: as §3
[10] = tested on: Aspergillus niger; assay: Antifungal activity against Aspergillus niger ATCC 9029; format: functional; method in brief: as §3
[11] = tested on: Saccharomyces cerevisiae; assay: Antifungal activity against Saccharomyces cerevisiae ATCC 9763; format: functional; method in brief: as §1
[12] = tested on: Nannizzia gypsea; assay: Antifungal activity against Microsporum gypseum C 115 2000; format: functional; method in brief: as §4
[13] = tested on: Candida albicans; assay: Antifungal activity against Candida albicans ATCC 10213; format: functional; method in brief: as §1
[14] = tested on: SF-268; assay: Cytotoxicity against human SF268 cells assessed as cell growth after 2 days by sulforhodamine B assay; format: functional; conditions: SF-268, 48 h; method in brief: as §2

| MIC [1] | MIC [4] | MIC [5] | MIC [6] | MIC [8] | MIC [9] | MIC [10] | MIC [11] | Structure (SMILES) | MFC [1] | HC50 [2] | GI50 [3] | MFC [4] | MFC [5] | MFC [6] | GI50 [7] | MFC [8] | MFC [9] | MFC [10] | MFC [11] | MFC [12] | further results |
| --- | --- | --- | --- | --- | --- | --- | --- | --- | --- | --- | --- | --- | --- | --- | --- | --- | --- | --- | --- | --- | --- |
| 62.5 µg/mL (≈ 449 µM) | 7.81 µg/mL (≈ 56.1 µM) | 15.6 µg/mL (≈ 112 µM) | 3.9 µg/mL (≈ 28 µM) | 7.81 µg/mL (≈ 56.1 µM) | 15.6 µg/mL (≈ 112 µM) | 15.6 µg/mL (≈ 112 µM) | 15.6 µg/mL (≈ 112 µM) | CCCN1C(=O)C=CC1=O | 125 µg/mL (≈ 898 µM) | > 250 µg/mL | > 10 µg/mL | 15.6 µg/mL (≈ 112 µM) | 31.2 µg/mL (≈ 225 µM) | 7.81 µg/mL (≈ 56.1 µM) | > 10 µg/mL | 7.81 µg/mL (≈ 56.1 µM) | 15.6 µg/mL (≈ 112 µM) | 15.6 µg/mL (≈ 112 µM) | 31.2 µg/mL (≈ 225 µM) | 7.81 µg/mL (≈ 56.1 µM) | MIC [12]: 3.9 µg/mL (≈ 28 µM); MFC [13]: 125 µg/mL (≈ 898 µM); MIC [13]: 62.5 µg/mL (≈ 449 µM); GI50 [14]: > 10 µg/mL |
| 3.9 µg/mL (≈ 25.5 µM) | 3.9 µg/mL (≈ 25.5 µM) | 1.95 µg/mL (≈ 12.7 µM) | 1.95 µg/mL (≈ 12.7 µM) | 1.95 µg/mL (≈ 12.7 µM) | 1.95 µg/mL (≈ 12.7 µM) | 3.9 µg/mL (≈ 25.5 µM) | 1.95 µg/mL (≈ 12.7 µM) | CCCCN1C(=O)C=CC1=O | 3.9 µg/mL (≈ 25.5 µM) | > 250 µg/mL | > 10 µg/mL | 7.81 µg/mL (≈ 51 µM) | 1.95 µg/mL (≈ 12.7 µM) | 1.95 µg/mL (≈ 12.7 µM) | > 10 µg/mL | 3.9 µg/mL (≈ 25.5 µM) | 7.81 µg/mL (≈ 51 µM) | 3.9 µg/mL (≈ 25.5 µM) | 1.95 µg/mL (≈ 12.7 µM) | 3.9 µg/mL (≈ 25.5 µM) | MIC [12]: 3.9 µg/mL (≈ 25.5 µM); MFC [13]: 15.6 µg/mL (≈ 102 µM); MIC [13]: 3.9 µg/mL (≈ 25.5 µM); GI50 [14]: > 10 µg/mL |
| 31.2 µg/mL (≈ 281 µM) | 15.6 µg/mL (≈ 141 µM) | 15.6 µg/mL (≈ 141 µM) | 3.9 µg/mL (≈ 35.1 µM) | 7.81 µg/mL (≈ 70.3 µM) | 15.6 µg/mL (≈ 141 µM) | 7.81 µg/mL (≈ 70.3 µM) | 7.81 µg/mL (≈ 70.3 µM) | CN1C(=O)C=CC1=O | 62.5 µg/mL (≈ 563 µM) | > 250 µg/mL | > 10 µg/mL | 62.5 µg/mL (≈ 563 µM) | 62.5 µg/mL (≈ 563 µM) | 15.6 µg/mL (≈ 141 µM) | > 10 µg/mL | 15.6 µg/mL (≈ 141 µM) | 31.2 µg/mL (≈ 281 µM) | 15.6 µg/mL (≈ 141 µM) | 15.6 µg/mL (≈ 141 µM) | 7.81 µg/mL (≈ 70.3 µM) | MIC [12]: 7.81 µg/mL (≈ 70.3 µM); MFC [13]: 125 µg/mL (≈ 1130 µM); MIC [13]: 62.5 µg/mL (≈ 563 µM); GI50 [14]: > 10 µg/mL |
| 62.5 µg/mL (≈ 499 µM) | 15.6 µg/mL (≈ 125 µM) | 15.6 µg/mL (≈ 125 µM) | 3.9 µg/mL (≈ 31.2 µM) | 7.81 µg/mL (≈ 62.4 µM) | 15.6 µg/mL (≈ 125 µM) | 7.81 µg/mL (≈ 62.4 µM) | 7.81 µg/mL (≈ 62.4 µM) | CCN1C(=O)C=CC1=O [N-ETHYLMALEIMIDE] | 125 µg/mL (≈ 999 µM) | > 250 µg/mL | 9.9 µg/mL (≈ 79.1 µM) | 31.2 µg/mL (≈ 250 µM) | 31.2 µg/mL (≈ 250 µM) | 3.9 µg/mL (≈ 31.2 µM) | 6.7 µg/mL (≈ 53.5 µM) | 15.6 µg/mL (≈ 125 µM) | 15.6 µg/mL (≈ 125 µM) | 15.6 µg/mL (≈ 125 µM) | 15.6 µg/mL (≈ 125 µM) | 7.81 µg/mL (≈ 62.4 µM) | MIC [12]: 7.81 µg/mL (≈ 62.4 µM); MFC [13]: 250 µg/mL (≈ 2000 µM); MIC [13]: 62.5 µg/mL (≈ 499 µM); GI50 [14]: 6.5 µg/mL (≈ 51.9 µM) |
